Sampled rows, rich in hits. Any-hit rate of the full collection: about 3.3%.
C2C12 statin: suppressors of statin myotoxicity in C2C12 myotubes, primary screen, cell-based, single point, plate reader. C2C12 myotubes + simvastatin, ATP luminescence, 48 h; scaled: DMSO 0, geranylgeraniol control 100. rescue of ATP level, % at 7.49 µM. hit rate 0.78% among 330,000. AID 602340, 2012;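 active = mean ATP rescue above about 67%, or every replicate alone reaching that limit, limit read from the data, passing the limit was not always enough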;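 also: myotubes were challenged with 10 µM simvastatin during compound exposure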
PglD inh: C. jejuni PglD acetyltransferase inhibitors, primary screen, biochemical, DTNB colorimetric, single point; UDP-N-acetylbacillosamine N-acetyltransferase PglD (Campylobacter jejuni); purified PglD enzyme, DTNB colorimetric CoA detection; inhibition, % at 12.5 µM; hit rate 0.098% among 360,000; in the data active = inhibition above about 16%, passing the limit was not always enough
XiGFP reactiv: activators of inactive X chromosome reactivation, primary screen, imaging, XiGFP fibroblasts, GFP high-content imaging, set 2. XiGFP mouse fibroblasts, % GFP-positive cells imaging, 3 d; cells co-treated with 5-aza-dC sensitizer; scaled so ellipticine positive control = 100%. activation, % at 7.58 µM. hit rate 0.055% among 360,000. AID 743238, 2013;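 active = mean normalized replicate activation at least 10% and every replicate at or above 10%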;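 also: 0% = median of on-plate neutral control wells and 100% = ellipticine 6 µM median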
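System: 68-5-11 XiGFP fibroblast line; Timing: 3 days compound exposure; Compound dosing: one concentration, pinned; Benchmarks: positive control ellipticine, 6 µM final; Buffer or medium: DMEM containing 5-aza-dC.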
FGF22 binding: binders of human FGF22 protein, primary screen, FGF22 synaptogenesis inhibitor project, biophysical, thermal shift, single point; Fibroblast growth factor 22 (Homo sapiens), Q9HCT0; recombinant FGF22 thermal shift, SYPRO orange fluorescence; percent of sucrose octasulfate shift, DMSO zero; activity (Tm shift, normalised), % at 9.99 µM; hit rate 1.5% among 340,000;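 active = mean Tm shift, scaled 0 neutral to 100 positive control, at about 1.3% or above, every replicate too, limit read from the data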
E-selectin induc: E-selectin induction in HUVECs, primary screen, imaging, HUVEC, immunofluorescence imaging, single point; P16581; normalized: neutral wells 0, TNF-alpha wells 100; activation, % at 7.58 µM; hit rate 0.37% among 260,000; AID 686992, 2013;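 active = mean E-selectin-positive cell signal at least 10% of the positive control, reached in at least 60% of replicates, without over 20% cell loss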
Target sequence (P16581 whole entry, looked up): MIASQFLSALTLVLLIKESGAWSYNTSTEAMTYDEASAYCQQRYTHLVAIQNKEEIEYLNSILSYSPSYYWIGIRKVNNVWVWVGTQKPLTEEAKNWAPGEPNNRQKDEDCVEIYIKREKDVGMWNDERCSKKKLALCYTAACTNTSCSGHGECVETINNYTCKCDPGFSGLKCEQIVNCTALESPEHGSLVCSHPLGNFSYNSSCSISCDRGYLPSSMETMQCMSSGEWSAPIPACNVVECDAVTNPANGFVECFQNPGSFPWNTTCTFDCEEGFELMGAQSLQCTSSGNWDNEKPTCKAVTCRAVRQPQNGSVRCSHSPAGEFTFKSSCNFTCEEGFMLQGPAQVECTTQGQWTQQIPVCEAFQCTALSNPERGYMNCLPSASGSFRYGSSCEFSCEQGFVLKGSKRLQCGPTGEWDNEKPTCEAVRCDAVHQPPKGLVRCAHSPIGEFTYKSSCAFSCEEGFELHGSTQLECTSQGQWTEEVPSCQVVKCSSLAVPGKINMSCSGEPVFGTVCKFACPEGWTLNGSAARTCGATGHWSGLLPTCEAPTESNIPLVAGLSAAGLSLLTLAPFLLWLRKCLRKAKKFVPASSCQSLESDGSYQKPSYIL
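Assay system: HUVEC primary endothelial cells. Input: 3,000 HUVEC seeded per well. Doses: one compound dose added by pin transfer. Read-out basis: % PE-positive cells. Benchmarks: TNF-alpha high, DMSO low. Detection: immunofluorescence imaging. Buffer or medium: EGM-2, gelatin.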
DENV2 CPE: inhibitors of DENV2 cytopathic effect, primary screen, cell-based, plate reader, single concentration | DENV2-infected cells, cytopathic effect rescue | CPE inhibition, % at 9.99 µM | hit rate 1.7% among 350,000 | AID 651640, 2012; in the data active = CPE inhibition above about 20%, passing the limit was not always enough; tested in BHK-21 cells;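 also: 0% = median of neutral control wells and 100% = median of positive control wells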
* marks the source's active call; other numbers are inactive results; ? = inconclusive; nt = no result shown; ! = not active in a repeat.

SMILES | C2C12 statin | PglD inh | XiGFP reactiv | FGF22 binding | E-selectin induc | DENV2 CPE
Cc1ccc2c(CC(=O)OC(C)C(=O)Nc3ncc(Cl)cc3Cl)coc2c1 (stereo not given) | nt | 20 | 0 | 0 | nt | 79*
CCCC#Cc1ccc2c(c1)O[C@@H](CN(C)C(=O)CN(C)C)[C@H](C)CN([C@H](C)CO)S2(=O)=O | 0 | -2 | 0 | 0 | 2 | -7
C[C@@H]1CN([C@H](C)CO)C(=O)c2ccccc2-c2ccccc2CO[C@@H]1CN(C)S(=O)(=O)c1ccc([N+](=O)[O-])cc1 | nt | nt | 0 | -1 | 0 | -11
CCCCn1c(C(C)NC(=O)c2cccs2)nc2ccccc21 (stereo not given) | 135* | -2 | nt | nt | nt | nt
O=C([C@H]1[C@H](CO)[C@H]2Cn3c(cccc3=O)[C@@H]1N2Cc1cccc(Cl)c1)N1CCCCC1 | -8 | 3 | 0 | 0 | 0 | 34*
CO[C@H]1CN(C)C(=O)c2ccc(NC(=O)C3CCC3)cc2OC[C@H](C)N(Cc2nccs2)C[C@H]1C | -2 | 0 | 0 | 0 | 0 | 16
CCOCCCNC(=O)/C(C#N)=C/c1cc(OC)c(O)c([N+](=O)[O-])c1 | nt | nt | 0 | 1 | 2 | -7
CCOC(=O)N1CCN(C(=O)CN(c2ccccc2OC)S(=O)(=O)c2ccc(OC)cc2)CC1 | nt | nt | 0 | 0 | nt | -8
O=C(O)CN1C(=O)c2ccc(Oc3cccc4c3C(=O)N(CC(=O)O)C4=O)cc2C1=O | 5 | -2 | nt | nt | nt | nt
CC(C)CC#Cc1ccc([C@@H]2[C@H](CO)N3CCCCN(S(=O)(=O)Cc4ccccc4)C[C@@H]23)cc1 | nt | 0 | 0 | 0 | 0 | 23*
CCC(CC)C(=O)Nc1cccc(/C(C)=N/NC(=O)c2c(Br)cnn2C)c1 | 7 | 3 | nt | nt | nt | nt
CCOc1ccccc1NC(=O)CCS(=O)(=O)c1ccc(OC)cc1 | nt | nt | 0 | 44* | nt | 7
O=C(Nc1ccc(F)cc1)c1nc[nH]c1C(=O)O | -9 | -1 | 0 | 0 | 2 | -6
COc1ccc(S(=O)(=O)Nc2ccc3c(c2)C(=O)N([C@@H](C)CO)C[C@H](C)[C@H](CN(C)S(=O)(=O)c2ccc(Cl)cc2)O3)cc1 | 24 | 5 | 0 | -1 | 59* | 15
Cc1ccc(-c2nn(Cc3ccccc3)cc2/C=C/C(=O)O)cc1C | 86* | -5 | nt | nt | nt | nt
CCC(C)NC(=O)C(Sc1ccccc1)c1ccccc1 (stereo not given) | nt | nt | 0 | 43* | nt | 3
C[C@H]1CN([C@@H](C)CO)C(=O)Cc2cc(NS(=O)(=O)c3ccc(F)cc3)ccc2O[C@H]1CN(C)S(=O)(=O)c1ccccc1 | 34 | -3 | -1 | 0 | 0 | 9
COc1ccc(C#Cc2cnc3c(c2)C(=O)N([C@H](C)CO)C[C@H](C)[C@H](CN(C)C(=O)c2ccccc2F)O3)cc1 | 11 | -1 | 0 | 0 | 0 | 18
O=C(CNC(=O)c1ccccc1Br)N/N=C/c1cc(Br)ccc1O | -1 | -4 | 0 | 44* | nt | 3
O=C(N/C(=C/c1ccc(Br)cc1)C(=O)N1CCCC1)c1cccs1 | nt | nt | 0 | 0 | nt | ?

Bioassay records (PubChem BioAssay)
